In ChEMBL document CHEMBL1125917, “Synthesis of halogen-substituted 1,5-benzothiazepine derivatives and their vasodilating and hypotensive activities” (1991):

How the values were obtained:
Cavia porcellus [1] = species: Cavia porcellus; test: Increase in the coronary blood flow (CBF) was determined in isolated guinea pig heart at a dose of 30 ug/heart; type: functional, Artery
How it was run: (§1)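 Hartley guinea pig hearts perfused by the Langendorff method with modified Locke-Ringer solution containing defibrinated rabbit blood, at 40 cm H2O and 29 ± 1 °C. Compounds in saline injected into the aortic cannula at 3, 10, 30 or 100 μg/heart. Coronary flow measured by drop counter; graded by the lowest dose giving an increase of at least 0.5 mL/min.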

Rattus norvegicus [2] = test: Change in blood pressure in spontaneously hypertensive rats 1 hr following 30 mg/kg p.o.; type: functional; details: route oral
How it was run: (§2)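 Male spontaneously hypertensive rats, fasted 20 h. Compounds dissolved in deionized water and given orally (30 mg/kg; some at 100 mg/kg). Blood pressure measured by tail-cuff in conscious animals. Change (mmHg) taken from the predosing value at 1 and 4 h, or 1 and 5 h, after dosing. N = 3-6.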

Canis familiaris [3] = test: Antihypertensive activity by the increase in the vertebral blood flow in anesthetized dogs expressed as duration of half of the maximum change in blood flow.; type: functional, Canis lupus familiaris
How it was run: (§3)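 Anesthetized dogs; compounds given intraarterially. Vertebral blood flow recorded, and a dose-response curve built from peak responses. Potency given as ratio to diltiazem, calculated from the dose-response curves. Half duration is the time, in minutes, that blood flow stays at one-half of the maximum change.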

Canis familiaris [4] = species: Canis familiaris; test: Antihypertensive activity expressed as the ratio of the potency evaluated by increased vertebral blood flow (VBF) to that of diltiazem.; type: functional, Canis lupus familiaris; how it was run: as §3
Rattus norvegicus [5] = test: Hypotensive activity in SHR (spontaneously hypertensive rats) expressed as change in blood pressure(mmHg) after 4 hr dosing at a concentration of 30 mg/kg; type: functional; how it was run: as §2
Cavia porcellus [6] = species: Cavia porcellus; test: (§4) Increase in the coronary blood flow (CBF) was determined in isolated guinea pig heart at a dose of 100 ug/heart; type: functional, Artery; how it was run: as §1
Cavia porcellus [7] = species: Cavia porcellus; test: as §4; type: functional; how it was run: as §1
Rattus norvegicus [8] = test: Hypotensive activity in SHR (spontaneously hypertensive rats) expressed as change in blood pressure(mmHg) after 5 hr dosing at a concentration of 30 mg/kg; type: functional; how it was run: as §2
Rattus norvegicus [9] = test: Hypotensive activity in SHR (spontaneously hypertensive rats) expressed as change in blood pressure(mmHg) after 4 hr dosing at a concentration of 100 mg/kg; type: functional; how it was run: as §2
Rattus norvegicus [10] = test: Hypotensive activity in SHR (spontaneously hypertensive rats) expressed as change in blood pressure(mmHg) after 1 hr dosing at a concentration of 30 mg/kg; type: functional; how it was run: as §2

Structure (SMILES) | Increase in CBF (Cavia porcellus [1]) | Change in blood pressure (Rattus norvegicus [2]) | Half duration (Canis familiaris [3]) | Potency ratio (Canis familiaris [4]) | Change in blood pressure (Rattus norvegicus [5]) | Increase in CBF (Cavia porcellus [6]) | Increase in CBF (Cavia porcellus [7]) | Change in blood pressure (Rattus norvegicus [8]) | Change in blood pressure (Rattus norvegicus [9]) | Change in blood pressure (Rattus norvegicus [10])
COc1ccc(C2Sc3c(Cl)cccc3N(CCN(C)C)C(=O)C2O)cc1 (stereo in doubt; (+)-16m) | >0.5 mL/min | -46.7 delta mmHg | 46 min | 1.25 | -30 delta mmHg |  |  |  |  | 
CSc1ccc(C2Sc3cc(Cl)ccc3N(CCN(C)C)C(=O)C2O)cc1 (configuration not stated) |  |  | 35 min | 0.09 |  | >0.5 mL/min |  |  |  | 
COc1ccc([C@@H]2Sc3ccccc3N(CCN(C)C)C(=O)[C@@H]2OC(C)=O)cc1 [DILTIAZEM] | >0.5 mL/min | -34 delta mmHg | 53 min | 1 | -15 delta mmHg |  |  |  |  | 
COc1ccc(C2Sc3cc(Cl)ccc3N(CCN(C)C)C(=O)C2OCc2ccc([N+](=O)[O-])cc2)cc1 (single isomer, unassigned; (+)) |  | -11.5 delta mmHg |  | 0.58 |  |  | >0.5 mL/min | -8.8 delta mmHg |  | 
COc1ccc(C2Sc3cc(Cl)ccc3N(CCN(C)C)C(=O)C2OC(C)=O)cc1.Cl (stereo in doubt; 2b) | >0.5 mL/min |  | 69 min | 1.15 |  |  |  |  |  | 
CCOC(=O)OC1C(=O)N(CCN(C)C)c2ccc(Cl)cc2SC1c1ccc(OC)cc1 (configuration not stated) |  |  | 44 min | 0.29 |  | >0.5 mL/min |  |  |  | 
COc1ccc(C2Sc3cccc(Cl)c3N(CCN(C)C)C(=O)C2O)cc1.Cl (configuration not stated) |  | -31.7 delta mmHg | 33 min | 0.2 | -26 delta mmHg | >0.5 mL/min |  |  |  | 
COc1ccc(C2Sc3cc(F)ccc3N(CCN(C)C)C(=O)C2OC(=O)c2ccc([N+](=O)[O-])cc2)cc1 (configuration not stated) | >0.5 mL/min |  | 48 min | 0.35 |  |  |  |  |  | 
COc1ccc(C2Sc3cc(Cl)ccc3N(CCN(C)C)C(=O)C2OC=O)cc1 (single isomer, unassigned; (+)) |  | -60 delta mmHg | 44 min | 0.73 |  |  | >0.5 mL/min |  | -72.7 delta mmHg | 
CCC(=O)OC1C(=O)N(CCN(C)C)c2ccc(Cl)cc2SC1c1ccc(OC)cc1 (single isomer, unassigned; (+)) | >0.5 mL/min | -67.7 delta mmHg | 64 min | 1.45 |  |  |  |  | -60.7 delta mmHg | 
CCN(C)CCN1C(=O)C(OC(C)=O)C(c2ccc(OC)cc2)Sc2cc(Cl)ccc21 (single isomer, unassigned; (+)) |  | -55.5 delta mmHg | 46 min | 0.9 |  |  | >0.5 mL/min | -22.3 delta mmHg |  | 
CCCN(C)CCN1C(=O)C(OC(C)=O)C(c2ccc(OC)cc2)Sc2cc(Cl)ccc21 (configuration not stated) |  |  | 47 min | 0.5 | -9 delta mmHg |  | >0.5 mL/min |  |  | -16 delta mmHg
CCCCNC(=O)OC1C(=O)N(CCN(C)C)c2ccc(Cl)cc2SC1c1ccc(OC)cc1 (configuration not stated) | >0.5 mL/min |  | 76 min | 0.31 |  |  |  |  |  | 
COc1ccc(C2Sc3c(ccc(Cl)c3Cl)N(CCN(C)C)C(=O)C2O)cc1.Cl (configuration not stated) | >0.5 mL/min |  | 80 min | 0.62 |  |  |  |  |  | 
C=CCN(C)CCN1C(=O)C(OC(C)=O)C(c2ccc(OC)cc2)Sc2cc(Cl)ccc21 (configuration not stated) |  | -29 delta mmHg | 37 min | 1 |  |  | >0.5 mL/min | -17 delta mmHg |  | 
CSc1ccc(C2Sc3cc(Cl)ccc3N(CCN(C)C)C(=O)C2OC(C)=O)cc1 (configuration not stated) |  |  | 37 min | 0.21 |  | >0.5 mL/min |  |  |  | 
COc1ccc(C2Sc3c(Cl)cccc3N(CCN(C)C)C(=O)C2O)cc1.Cl (configuration not stated) | >0.5 mL/min |  | 52 min | 0.91 |  |  |  |  |  | 
COc1ccc(C2Sc3cc(Cl)ccc3N(CCN(C)C)C(=O)C2OC)cc1 (single isomer, unassigned; (+)) |  | -76.8 delta mmHg | 47 min | 0.58 |  |  |  | -56.5 delta mmHg |  | 
